Laboratory results from ChEMBL document CHEMBL2046299, “Construction and functionalization of fused pyridine ring leading to novel compounds as potential antitubercular agents” (Bioorg Med Chem Lett, 2012).
Values after ≈ are worked out from the molar mass of the structure shown.

Test system: not listed separately
Assay: (§1) Cytotoxicity against african green monkey Vero cells after 72 hrs by MTS assay
Type: cell-based, Chlorocebus sabaeus
Conditions: chlorocebus sabaeus, Vero cells; read-out: INH

For `CCOC(=O)c1cc(Cl)[n+]([O-])c2ccc(C)cc12`, which cytotoxicity at 72 h is on record?
The cytotoxicity at 72 h was 96%.

Test system: Vero
Assay: as §1
Type: cell-based, Chlorocebus sabaeus
Conditions: Chlorocebus sabaeus, Vero, 72 h

With `CCOC(=O)c1cc(Cl)[n+]([O-])c2ccc(C)cc12` as the compound, how does the IC50 read?
Its IC50 is under 8 µg/mL.

Test system: Mycobacterium tuberculosis
Assay: Antitubercular activity against Mycobacterium tuberculosis H37Rv ATCC 27294 assessed as minimum concentration required to inhibit 90% growth after 1 week by fluorescence-based microplate Alamar Blue assay
Type: functional
Conditions: H37Rv ATCC 27294, 168 h
Method in brief: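 M. tuberculosis H37Rv, MABA with fluorescence read-out. MIC taken as the lowest concentration cutting fluorescence by 90% relative to bacteria-only controls. Rifampicin, isoniazid and moxifloxacin served as reference compounds.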

Which MIC90 does the source give for `CCOC(=O)c1cc(Cl)[n+]([O-])c2ccc(C)cc12` here?
Its MIC90 is 4.33 µg/mL (≈ 16.3 µM).

Which MIC90 does the source give for `CCOC(=O)c1cc(Cl)[n+]([O-])c2ccccc12` here?
Its MIC90 is 9.2 µg/mL (≈ 36.6 µM).

With `CCOC(=O)c1cc(Cl)[n+]([O-])c2ccc(F)cc12` as the compound, how does the MIC90 read?
The MIC90 was 10.9 µg/mL (≈ 40.4 µM).

For `O=C(O)c1cc(O)n(O)c(=O)c1`, which MIC90 is on record?
The MIC90 was over 100 µg/mL.

Which MIC90 does the source give for `Cc1cc(C(=O)O)cc(=O)[nH]1` here?
The MIC90 was over 50 µg/mL.

For `O=C(O)c1cc(=O)[nH]c2c1CCC2`, which MIC90 is on record?
Its MIC90 is over 50 µg/mL.

For `O=C(O)c1cc(=O)[nH]c2c1CCCC2`, which MIC90 is on record?
The MIC90 was over 50 µg/mL.

For `O=C(O)c1cc(=O)[nH]c2c1CCCCCC2`, which MIC90 is on record?
The MIC90 was over 50 µg/mL.

For `COC(=O)c1cc(C)[n+]([O-])c(Cl)c1`, which MIC90 is on record?
The MIC90 was over 100 µg/mL.

With `COC(=O)c1cc(Cl)[n+]([O-])c2c1CCC2` as the compound, how does the MIC90 read?
The MIC90 was over 100 µg/mL.

For `COC(=O)c1cc(Cl)[n+]([O-])c2c1CCCC2`, which MIC90 is on record?
The MIC90 was over 100 µg/mL.

With `COC(=O)c1cc(Cl)[n+]([O-])c2c1CCCCCC2` as the compound, how does the MIC90 read?
Its MIC90 is over 50 µg/mL.

With `COC(=O)c1cc(C)n(O)c(=O)c1` as the compound, how does the MIC90 read?
The MIC90 was over 100 µg/mL.

Which MIC90 does the source give for `CCOc1cc(C(=O)O)c2c([n+]1[O-])CCC2` here?
Its MIC90 is over 100 µg/mL.

Which MIC90 does the source give for `CCOc1cc(C(=O)O)c2c([n+]1[O-])CCCC2` here?
The MIC90 was over 100 µg/mL.

Which MIC90 does the source give for `Cc1cc(C(=O)O)cc(=O)n1O` here?
The MIC90 was over 50 µg/mL.

For `O=C(O)c1cc(=O)n(O)c2c1CCC2`, which MIC90 is on record?
The MIC90 was over 100 µg/mL.

For `O=C(O)c1cc(=O)n(O)c2c1CCCC2`, which MIC90 is on record?
The MIC90 was over 100 µg/mL.

With `CCOc1cc(C(=O)O)cc(OCC)[n+]1[O-]` as the compound, how does the MIC90 read?
Its MIC90 is over 100 µg/mL.

For `O=C(O)c1cc(O)nc2ccccc12`, which MIC90 is on record?
The MIC90 was over 50 µg/mL.

Which MIC90 does the source give for `Cc1ccc2[nH]c(=O)cc(C(=O)O)c2c1` here?
The MIC90 was over 50 µg/mL.

With `O=C(O)c1cc(=O)[nH]c2ccc(F)cc12` as the compound, how does the MIC90 read?
Its MIC90 is over 50 µg/mL.

Which MIC90 does the source give for `O=C(O)c1cc(=O)[nH]c2ccc([N+](=O)[O-])cc12` here?
Its MIC90 is over 50 µg/mL.

With `O=C(O)c1cc(=O)n(O)c2ccccc12` as the compound, how does the MIC90 read?
The MIC90 was over 100 µg/mL.

Which MIC90 does the source give for `Cc1ccc2c(c1)c(C(=O)O)cc(=O)n2O` here?
Its MIC90 is over 100 µg/mL.

Which MIC90 does the source give for `O=C(O)c1cc(=O)n(O)c2ccc(F)cc12` here?
Its MIC90 is over 100 µg/mL.

For `Cc1cc(C(=O)O)cc(Cl)[n+]1[O-]`, which MIC90 is on record?
The MIC90 was over 100 µg/mL.

For `O=C(O)c1cc(Cl)[n+]([O-])c2c1CCC2`, which MIC90 is on record?
Its MIC90 is over 50 µg/mL.

With `O=C(O)c1cc(Cl)[n+]([O-])c2c1CCCC2` as the compound, how does the MIC90 read?
Its MIC90 is over 100 µg/mL.

For `O=C(O)c1cc(Cl)[n+]([O-])c2c1CCCCCC2`, which MIC90 is on record?
Its MIC90 is over 100 µg/mL.

Which MIC90 does the source give for `O=C(O)c1cc(Cl)[n+]([O-])c2ccccc12` here?
The MIC90 was over 100 µg/mL.

Which MIC90 does the source give for `Cc1ccc2c(c1)c(C(=O)O)cc(Cl)[n+]2[O-]` here?
The MIC90 was over 100 µg/mL.

For `O=C(O)c1cc(Cl)[n+]([O-])c2ccc(F)cc12`, which MIC90 is on record?
The MIC90 was over 100 µg/mL.

With `NNC(=O)c1cc(=O)[nH]c2c1CCCC2` as the compound, how does the MIC90 read?
Its MIC90 is over 100 µg/mL.

With `NNC(=O)c1cc(=O)[nH]c2c1CCC2` as the compound, how does the MIC90 read?
Its MIC90 is over 100 µg/mL.

Which MIC90 does the source give for `NNC(=O)c1cc(=O)[nH]c2ccccc12` here?
The MIC90 was over 100 µg/mL.

For `Cc1ccc2[nH]c(=O)cc(C(=O)NN)c2c1`, which MIC90 is on record?
The MIC90 was over 100 µg/mL.

With `NNC(=O)c1cc(=O)[nH]c2ccc(F)cc12` as the compound, how does the MIC90 read?
The MIC90 was over 100 µg/mL.

Which MIC90 does the source give for `NNC(=O)c1cc(=O)[nH]c2ccc([N+](=O)[O-])cc12` here?
The MIC90 was over 100 µg/mL.

With `CCCn1c(=O)[nH]c(=O)c2c(C(=O)O)cc(=O)[nH]c21` as the compound, how does the MIC90 read?
Its MIC90 is over 100 µg/mL.

For `CCCn1c(=O)[nH]c(=O)c2c(C(=O)O)cc(Cl)nc21`, which MIC90 is on record?
Its MIC90 is 91.7 µg/mL (≈ 323 µM).

Which MIC90 does the source give for `O=C(O)c1cc(O)nc(O)c1` [CITRAZINIC ACID] here?
Its MIC90 is over 50 µg/mL.

With `NNC(=O)c1ccncc1` [ISONIAZID] as the compound, how does the MIC90 read?
Its MIC90 is 0.33 µg/mL (≈ 2.41 µM).

Which MIC90 does the source give for `COc1c(N2C[C@@H]3CCCN[C@@H]3C2)c(F)cc2c(=O)c(C(=O)O)cn(C3CC3)c12` [MOXIFLOXACIN] here?
Its MIC90 is 0.39 µg/mL (≈ 0.972 µM).

With `CO[C@H]1/C=C/O[C@@]2(C)Oc3c(C)c(O)c4c(O)c(c(/C=N/N5CCN(C)CC5)c(O)c4c3C2=O)NC(=O)/C(C)=C\C=C\[C@H](C)[C@H](O)[C@@H](C)[C@@H](O)[C@@H](C)[C@H](OC(C)=O)[C@@H]1C` [RIFAMPIN] as the compound, how does the MIC90 read?
The MIC90 was 0.05 µg/mL (≈ 0.0608 µM).

Test system: Mycobacterium tuberculosis
Assay: Antitubercular activity against non-replicating Mycobacterium tuberculosis assessed as minimum concentration required to inhibit 90% growth after 10 days under anaerobic condition by luciferase-based low-oxygen recovery assay
Type: functional
Conditions: not given
Method in brief: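 Non-replicating M. tuberculosis, low-oxygen recovery assay with luciferase read-out, run on compounds selected from the MABA screen. MIC taken as the lowest concentration inhibiting recovery of luciferase signal by ≥90% relative to bacteria-only controls. Rifampicin, isoniazid and moxifloxacin served as references.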

Which “inhibition (INH)” value does the source give for `NNC(=O)c1ccncc1` [ISONIAZID] here?
The value was 84%.

Same assay, conditions: Mycobacterium tuberculosis, 240 h

For `CCOC(=O)c1cc(Cl)[n+]([O-])c2ccc(C)cc12`, which MIC90 is on record?
The MIC90 was 3.65 µg/mL (≈ 13.7 µM).

For `CCOC(=O)c1cc(Cl)[n+]([O-])c2ccccc12`, which MIC90 is on record?
Its MIC90 is 7.3 µg/mL (≈ 29 µM).

Which MIC90 does the source give for `CCOC(=O)c1cc(Cl)[n+]([O-])c2ccc(F)cc12` here?
Its MIC90 is 13.1 µg/mL (≈ 48.6 µM).

With `NNC(=O)c1ccncc1` [ISONIAZID] as the compound, how does the MIC90 read?
Its MIC90 is over 128 µg/mL.

For `COc1c(N2C[C@@H]3CCCN[C@@H]3C2)c(F)cc2c(=O)c(C(=O)O)cn(C3CC3)c12` [MOXIFLOXACIN], which MIC90 is on record?
The MIC90 was 15.9 µg/mL (≈ 39.7 µM).
